According to ChEMBL document CHEMBL1146501, “Microbial transformation of isosteviol and inhibitory effects on Epstein-Barr virus activation of the transformation products” (J Nat Prod, 2004):

Experiments:
Format in all cases: cell-based
[1] = Cytotoxicity against human Raji cells assessed as cell viability at 1000 molar ratio by trypan blue assay; details: read-out: Activity
Raji [2] = assay: Inhibition of 12-O-tetradecanoylphorbol-13-acetate-induced EBV-early antigen activation in human Raji cells assessed as EA activation at 100 molar ratio after 48 hrs relative to TPA; parameters: scale not given: the % may be the effect or the level left; details: human gammaherpesvirus 4
Summary of the method: (§1)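 EBV genome-carrying nonproducer Raji lymphoblastoid cells grown in 10% FBS RPMI 1640. Cells were incubated at 37 °C for 48 h with n-butyric acid (4 mM) and TPA (32 pmol, 20 ng/mL) in DMSO, plus test compound in DMSO. Smears were stained with EA-positive nasopharyngeal carcinoma patient sera and read by indirect immunofluorescence, counting ≥500 cells per assay, run twice. Average EA induction is expressed relative to butyrate+TPA control.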

Raji [3] = assay: Inhibition of 12-O-tetradecanoylphorbol-13-acetate-induced EBV-early antigen activation in human Raji cells assessed as EA activation at 10 molar ratio after 48 hrs relative to TPA; parameters: scale not given: the % may be the effect or the level left; details: human gammaherpesvirus 4; summary of the method: as §1
Raji [4] = assay: Inhibition of 12-O-tetradecanoylphorbol-13-acetate-induced EBV-early antigen activation in human Raji cells assessed as EA activation at 1000 molar ratio after 48 hrs relative to TPA; parameters: scale not given: the % may be the effect or the level left; details: human gammaherpesvirus 4; summary of the method: as §1
Raji [5] = assay: Inhibition of 12-O-tetradecanoylphorbol-13-acetate-induced EBV-early antigen activation in human Raji cells assessed as EA activation at 500 molar ratio after 48 hrs relative to TPA; parameters: scale not given: the % may be the effect or the level left; details: human gammaherpesvirus 4; summary of the method: as §1

| Compound | viability at 1000 molar ratio [1] [%] | Activity (Raji [2]) [%] | Activity (Raji [3]) [%] | Activity (Raji [4]) [%] | Activity (Raji [5]) [%] |
| --- | --- | --- | --- | --- | --- |
| C[C@@]12CC[C@@H]3[C@@](CC1=O)(C2)C(=O)C[C@H]1[C@@]3(C)CCC[C@@]1(C)C(=O)O | 60 | 72.3 | 94.5 | 7.4 | 35.1 |
| C=C1C[C@@]23CC[C@H]4[C@@](C)(CCC[C@@]4(C)C(=O)O[C@@H]4O[C@H](CO)[C@@H](O)[C@H](O)[C@H]4O)[C@@H]2CC[C@]1(O[C@@H]1O[C@H](CO)[C@@H](O)[C@H](O)[C@H]1O[C@@H]1O[C@H](CO)[C@@H](O)[C@H](O)[C@H]1O)C3 [STEVIOSIDE] | 60 | 78.9 | 100 | 12.5 | 46.2 |
| C[C@@]12CC[C@@H]3[C@@](CC[C@H]4[C@@]3(C)CCC[C@@]4(C)C(=O)O)(CC1=O)C2 [ISOSTEVIOL] | 60 | 80 | 98.8 | 12.3 | 46.7 |
| C[C@@]12C[C@H](O)[C@@H]3[C@@](CC[C@H]4[C@@]3(C)CCC[C@@]4(C)C(=O)O)(CC1=O)C2 | 60 | 74.1 | 91 | 4 | 39.8 |
| C[C@@]12CCC[C@@](C)(C(=O)O)[C@H]1CC[C@]13CC(=O)[C@](C)(C1)[C@H](O)C[C@H]32 | 60 | 75.1 | 93.2 | 5.7 | 40 |
| C[C@@]12CCC[C@@](C)(C(=O)O)[C@H]1CC[C@@]13CC(=O)[C@@](CO)(CC[C@H]12)C3 | 60 | 77 | 95.7 | 8.2 | 42.6 |
| CC1=C(/C=C/C(C)=C/C=C/C(C)=C/C=C/C=C(C)/C=C/C=C(C)/C=C/C2=C(C)CCCC2(C)C)C(C)(C)CCC1 |  |  | 100 | 8.6 |  |
| C[C@@]12CC[C@H]3[C@]4(C)CCC[C@@](C)(C(=O)O)[C@H]4C[C@H](O)[C@]3(CC1=O)C2 | 60 | 76.3 | 94.6 | 6.9 | 41.7 |
